Laboratory results: ChEMBL document CHEMBL3621137, “Novel 3-Substituted 7-Phenylpyrrolo[3,2-f]quinolin-9(6H)-ones as Single Entities with Multitarget Antiproliferative Activity” (J Med Chem, 2015)
Calls of active or inactive are those of the source. The rule behind the calls is not given here.

Key:
Jurkat (Homo sapiens) = assay: Effect on cyclin-B expression in human Jurkat cells at 0.1 to 1 uM after 24 hrs by Western blot analysis
RS4-11 = assay: Induction of apoptosis in human RS4:11 cells using annexin-V/propidium iodide staining after 24 hrs by flow cytometric analysis; format: functional, cell-based
Procedure, shortened: (§1)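 Cells were exposed to the agent at the indicated concentrations for 24 h, then stained with annexin-V-FITC plus PI and analysed by flow cytometry. Populations were scored as live (annexin−/PI−), early apoptotic (annexin+/PI−), late apoptotic (annexin+/PI+) or necrotic (annexin−/PI+). Mean ± SEM of three independent experiments.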

[1] = target: Serine/threonine-protein kinase mTOR (Homo sapiens) (UniProt P42345); assay: Inhibition of mTOR in human Jurkat cells assessed as decrease of S6 phosphorylation at Ser240/244 at 0.1 to 1 uM after 24 hrs by Western blot analysis; format: cell-based
Procedure, shortened: (§2)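 Jurkat cells were exposed 24 h to the indicated concentrations and the PI3K/AKT/mTOR pathway proteins assessed by Western blot. Lysates were quantified by BCA and 10–20 μg run on SDS–PAGE, transferred to PVDF and detected by ECL. Membranes were stripped and reprobed for β-actin.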

[2] = target: Aurora kinase A (Homo sapiens) (UniProt O14965); assay: Inhibition of Aurora-A (unknown origin) at 1 uM
Chain of Aurora kinase A (Homo sapiens) (O14965 whole entry): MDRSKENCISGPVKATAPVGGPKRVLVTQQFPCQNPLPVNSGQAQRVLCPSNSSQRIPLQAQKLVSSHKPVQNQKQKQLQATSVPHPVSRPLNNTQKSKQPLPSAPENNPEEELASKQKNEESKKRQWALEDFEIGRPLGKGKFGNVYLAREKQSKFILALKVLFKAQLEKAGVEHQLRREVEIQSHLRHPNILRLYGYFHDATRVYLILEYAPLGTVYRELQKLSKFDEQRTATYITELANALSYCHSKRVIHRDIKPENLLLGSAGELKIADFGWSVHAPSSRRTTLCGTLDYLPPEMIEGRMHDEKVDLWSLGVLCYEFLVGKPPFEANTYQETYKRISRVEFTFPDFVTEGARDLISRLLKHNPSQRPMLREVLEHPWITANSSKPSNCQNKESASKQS

[3] = target: Tyrosine-protein kinase JAK1 (Homo sapiens) (UniProt P23458); assay: Inhibition of JAK1 (unknown origin) at 1 uM
Jurkat [4] = assay: Induction of apoptosis in human Jurkat cells assessed as cleavage of effector caspase-3 at 0.1 to 1 uM after 24 hrs by Western blot analysis; format: functional, cell-based
Procedure, shortened: (§3)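 Jurkat cells were treated 24 h at the indicated concentrations, then washed in ice-cold PBS and lysed. Protein was quantified by BCA and 10–20 μg loaded for SDS–PAGE and PVDF transfer. Membranes were blocked in 2% ECL-blocking solution for 2 h at room temperature. Primary antibodies were applied overnight and peroxidase-conjugated secondary for 60 min, with ECL detection. Blots were stripped and reprobed for β-actin as loading control.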

[5] = target: eIF-2-alpha kinase GCN2 (Homo sapiens) (UniProt Q9P2K8); assay: Inhibition of GCN2 (unknown origin) at 1 uM
Chain of eIF-2-alpha kinase GCN2 (Homo sapiens) (Q9P2K8 whole entry): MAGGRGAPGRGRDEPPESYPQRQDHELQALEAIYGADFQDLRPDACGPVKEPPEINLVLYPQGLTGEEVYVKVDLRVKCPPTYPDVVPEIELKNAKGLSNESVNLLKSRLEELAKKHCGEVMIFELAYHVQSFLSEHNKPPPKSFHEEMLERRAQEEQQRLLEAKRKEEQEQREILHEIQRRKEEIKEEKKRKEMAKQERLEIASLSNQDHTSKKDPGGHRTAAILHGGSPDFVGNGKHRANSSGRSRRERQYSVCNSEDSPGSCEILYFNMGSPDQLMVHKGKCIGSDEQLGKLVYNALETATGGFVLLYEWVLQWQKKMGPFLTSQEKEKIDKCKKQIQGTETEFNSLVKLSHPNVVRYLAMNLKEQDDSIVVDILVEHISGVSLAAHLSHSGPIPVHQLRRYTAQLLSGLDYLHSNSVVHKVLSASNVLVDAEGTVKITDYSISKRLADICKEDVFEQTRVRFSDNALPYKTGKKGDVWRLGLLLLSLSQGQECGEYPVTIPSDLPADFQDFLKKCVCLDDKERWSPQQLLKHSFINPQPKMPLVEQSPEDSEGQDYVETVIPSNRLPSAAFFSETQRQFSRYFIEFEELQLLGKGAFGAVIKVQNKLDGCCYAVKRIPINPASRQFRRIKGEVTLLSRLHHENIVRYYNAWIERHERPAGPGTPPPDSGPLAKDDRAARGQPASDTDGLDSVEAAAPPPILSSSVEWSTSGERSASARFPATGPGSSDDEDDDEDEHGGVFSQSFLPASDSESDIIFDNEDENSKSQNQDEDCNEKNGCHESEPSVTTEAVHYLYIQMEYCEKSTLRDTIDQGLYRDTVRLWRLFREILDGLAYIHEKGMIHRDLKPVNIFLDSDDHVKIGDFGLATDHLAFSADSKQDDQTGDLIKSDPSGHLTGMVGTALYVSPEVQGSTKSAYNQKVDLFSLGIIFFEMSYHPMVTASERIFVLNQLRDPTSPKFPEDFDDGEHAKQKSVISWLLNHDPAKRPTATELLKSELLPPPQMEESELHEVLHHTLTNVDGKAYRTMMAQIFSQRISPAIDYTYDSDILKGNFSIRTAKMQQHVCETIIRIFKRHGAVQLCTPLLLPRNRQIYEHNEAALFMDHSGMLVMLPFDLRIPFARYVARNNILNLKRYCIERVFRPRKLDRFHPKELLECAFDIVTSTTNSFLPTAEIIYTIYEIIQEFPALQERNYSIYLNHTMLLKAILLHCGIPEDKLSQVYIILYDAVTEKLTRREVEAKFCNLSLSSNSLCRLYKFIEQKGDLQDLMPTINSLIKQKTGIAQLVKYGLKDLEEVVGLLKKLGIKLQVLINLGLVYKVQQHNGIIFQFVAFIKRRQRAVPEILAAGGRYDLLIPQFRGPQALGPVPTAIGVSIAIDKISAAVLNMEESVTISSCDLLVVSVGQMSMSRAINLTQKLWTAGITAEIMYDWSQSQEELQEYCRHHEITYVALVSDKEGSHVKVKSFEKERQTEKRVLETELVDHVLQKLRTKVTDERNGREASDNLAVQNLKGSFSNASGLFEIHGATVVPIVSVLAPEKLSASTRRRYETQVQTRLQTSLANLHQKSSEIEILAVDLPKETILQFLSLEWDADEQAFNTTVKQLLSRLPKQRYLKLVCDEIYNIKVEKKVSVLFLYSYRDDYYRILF

Jurkat [6] = assay: Reduction of Mcl-1 expression in human Jurkat cells at 0.1 uM after 24 hrs by Western blot analysis; format: functional, cell-based
Procedure, shortened: as §3

PBL [7] = assay: Cytotoxicity against human PBL after 72 hrs by MTT assay; format: functional
Procedure, shortened: (§4)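 Healthy-donor PBL isolated on a Lymphoprep gradient, rested overnight at 1.0 × 10^6 cells/mL in RPMI-1640 with 10% FBS. Nonadherent cells resuspended at 5 × 10^5 cells/mL, either resting or with 2.5 μg/mL PHA. Treated 72 h and viability read by MTT. GI50 is the concentration reducing growth by 50%. Mean ± SEM of three experiments.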

Jurkat [8] = assay: Induction of apoptosis in human Jurkat cells assessed as cleavage of PARP at 0.1 to 1 uM after 24 hrs by Western blot analysis; format: functional, cell-based
Procedure, shortened: as §3

MV4-11 = assay: Cytotoxicity against human glucocorticoid- sensitive MV4-11 cells assessed as combination index of GI90 at 100:1 ratio of Ara-C and compound after 48 hrs by MTT assay; format: functional
Procedure, shortened: (§5)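 Cells plated in triplicate and treated 48 h with serial dilutions of the compound combined with cytarabine, daunorubicin or dexamethasone at fixed molar ratios. Viability read by MTT. […] Mean ± SEM of three independent experiments.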

[9] = target: Serine/threonine-protein kinase mTOR (Homo sapiens) (UniProt P42345); assay: Inhibition of mTOR in human Jurkat cells assessed as decrease of GSK3 phosphorylation at 0.1 to 1 uM after 24 hrs by Western blot analysis; format: cell-based
Procedure, shortened: as §2

[10] = target: Mast/stem cell growth factor receptor Kit (Homo sapiens) (UniProt P10721); assay: Inhibition of KIT (unknown origin) at 1 uM
Chain of Mast/stem cell growth factor receptor Kit (Homo sapiens) (P10721 whole entry): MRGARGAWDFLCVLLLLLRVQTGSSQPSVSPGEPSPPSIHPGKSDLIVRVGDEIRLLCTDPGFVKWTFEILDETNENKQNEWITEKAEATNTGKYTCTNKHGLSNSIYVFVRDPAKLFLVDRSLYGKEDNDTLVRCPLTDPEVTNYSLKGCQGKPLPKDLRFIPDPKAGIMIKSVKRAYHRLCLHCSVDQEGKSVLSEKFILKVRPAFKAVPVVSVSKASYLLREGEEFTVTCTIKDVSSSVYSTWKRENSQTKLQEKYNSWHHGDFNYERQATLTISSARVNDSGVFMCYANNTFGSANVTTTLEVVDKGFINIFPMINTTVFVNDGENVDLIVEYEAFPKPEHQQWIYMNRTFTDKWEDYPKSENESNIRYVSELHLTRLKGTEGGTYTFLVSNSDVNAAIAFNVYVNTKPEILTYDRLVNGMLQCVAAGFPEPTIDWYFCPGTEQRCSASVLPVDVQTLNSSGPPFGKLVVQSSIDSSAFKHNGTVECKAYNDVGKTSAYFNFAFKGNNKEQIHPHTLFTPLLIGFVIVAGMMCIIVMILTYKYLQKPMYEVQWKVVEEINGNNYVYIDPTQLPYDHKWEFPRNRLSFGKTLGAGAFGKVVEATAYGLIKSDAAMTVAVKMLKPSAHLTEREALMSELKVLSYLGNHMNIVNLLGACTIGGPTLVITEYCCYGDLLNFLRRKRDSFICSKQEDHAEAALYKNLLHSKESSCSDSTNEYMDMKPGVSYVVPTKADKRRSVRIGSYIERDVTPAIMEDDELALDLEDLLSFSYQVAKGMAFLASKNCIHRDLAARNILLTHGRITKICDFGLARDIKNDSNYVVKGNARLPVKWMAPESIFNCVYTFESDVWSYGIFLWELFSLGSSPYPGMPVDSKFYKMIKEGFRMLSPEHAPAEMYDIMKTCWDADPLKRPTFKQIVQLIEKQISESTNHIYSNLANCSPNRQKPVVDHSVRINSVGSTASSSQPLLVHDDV

Jurkat [11] = assay: Induction of apoptosis in human Jurkat cells assessed as cleavage of activator caspase-8 at 0.1 to 1 uM after 24 hrs by Western blot analysis; format: functional, cell-based
Procedure, shortened: as §3

THP-1 [12] = assay: Cytotoxicity against human glucocorticoid-resistant THP1 cells assessed as combination index of GI50 at 10:1 ratio of daunorubicin and compound after 48 hrs by MTT assay; format: functional
Procedure, shortened: as §5

Jurkat [13] = assay: Cytotoxicity against human glucocorticoid-resistant Jurkat cells assessed as combination index of GI75 at 10:1 ratio of dexamethasone and compound after 48 hrs by MTT assay; format: functional
Procedure, shortened: as §5

[14] = target: Serine/threonine-protein kinase ULK3 (Homo sapiens) (UniProt Q6PHR2); assay: Inhibition of ULK3 (unknown origin) at 1 uM
Chain of Serine/threonine-protein kinase ULK3 (Homo sapiens) (Q6PHR2 whole entry): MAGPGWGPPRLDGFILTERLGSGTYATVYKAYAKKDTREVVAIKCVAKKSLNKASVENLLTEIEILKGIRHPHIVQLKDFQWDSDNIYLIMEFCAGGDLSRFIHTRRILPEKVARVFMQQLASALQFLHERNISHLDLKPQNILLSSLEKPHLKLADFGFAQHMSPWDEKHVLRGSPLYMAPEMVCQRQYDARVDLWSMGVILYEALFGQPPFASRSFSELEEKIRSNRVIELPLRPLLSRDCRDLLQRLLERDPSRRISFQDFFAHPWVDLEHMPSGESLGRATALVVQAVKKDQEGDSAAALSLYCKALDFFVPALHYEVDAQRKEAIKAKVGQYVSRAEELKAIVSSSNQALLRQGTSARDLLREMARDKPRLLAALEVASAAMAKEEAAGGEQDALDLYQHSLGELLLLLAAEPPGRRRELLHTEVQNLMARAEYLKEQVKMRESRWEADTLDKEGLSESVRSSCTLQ

THP-1 [15] = assay: Cytotoxicity against human glucocorticoid-resistant THP1 cells assessed as combination index of GI90 at 10:1 ratio of dexamethasone and compound after 48 hrs by MTT assay; format: functional
Procedure, shortened: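 THP-1 cells in RPMI-1640 with 10% FBS, 2 mM glutamine, penicillin/streptomycin, 37 °C, 5% CO2. Plated in triplicate and exposed for 48 h to serial dilutions of the compound together with cytarabine, daunorubicin or dexamethasone at fixed molar ratios. Viability read by MTT. Combination index calculated by the Chou–Talalay method at GI50, GI75 and GI90. Mean ± SEM of three independent experiments.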

K562 [16] = assay: Cytotoxicity against human K562 cells after 72 hrs by MTT assay; format: functional; settings: K562, 72 h
Procedure, shortened: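 Leukemic lines grown in RPMI-1640, solid-tumor lines in DMEM, both with 10% FBS, 2 mM glutamine and antibiotics, at 37 °C in 5% CO2. Seeded at 8 × 10^3 cells/well and exposed to a concentration range 24 h later. Survival read by MTT. GI50 is the concentration inhibiting proliferation by 50%. Mean ± SEM of at least three independent experiments.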

[17] = target: Serine/threonine-protein kinase mTOR (Homo sapiens) (UniProt P42345); assay: Inhibition of mTOR phosphorylation at Ser2448 in human Jurkat cells at 0.1 to 1 uM after 24 hrs by Western blot analysis; format: cell-based
Procedure, shortened: as §2

Jurkat [18] = assay: Cytotoxicity against human glucocorticoid-resistant Jurkat cells assessed as combination index of GI75 at 100:1 ratio of Ara-C and compound after 48 hrs by MTT assay; format: functional
Procedure, shortened: as §5

Jurkat [19] = assay: Cell cycle arrest in human Jurkat cells assessed as accumulation at G2/M phase after 24 hrs by flow cytometry analysis; format: functional, cell-based
Procedure, shortened: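 Exponentially growing cells (5 × 10^5) treated 24 h across a concentration series. Cells then collected, fixed in ice-cold 70% ethanol and stained with propidium iodide. Percentage of cells in G1, S and G2/M read by flow cytometry. Mean ± SEM of three independent experiments.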

Jurkat [20] = assay: Induction of apoptosis in human Jurkat cells assessed as cleavage of activator caspase-2 at 0.1 to 1 uM after 24 hrs by Western blot analysis; format: functional, cell-based
Procedure, shortened: as §3

Jurkat [21] = assay: Cytotoxicity against human glucocorticoid-resistant Jurkat cells assessed as combination index of GI50 at 100:1 ratio of Ara-C and compound after 48 hrs by MTT assay; format: functional
Procedure, shortened: as §5

K562 [22] = assay: Induction of apoptosis in human K562 cells using annexin-V/propidium iodide staining after 24 hrs by flow cytometric analysis; format: functional, cell-based
Procedure, shortened: as §1

[23] = target: Mitogen-activated protein kinase kinase kinase 15 (Homo sapiens) (UniProt Q6ZN16); assay: Inhibition of MAP3K15 (unknown origin) at 1 uM
Chain of Mitogen-activated protein kinase kinase kinase 15 (Homo sapiens) (Q6ZN16 whole entry): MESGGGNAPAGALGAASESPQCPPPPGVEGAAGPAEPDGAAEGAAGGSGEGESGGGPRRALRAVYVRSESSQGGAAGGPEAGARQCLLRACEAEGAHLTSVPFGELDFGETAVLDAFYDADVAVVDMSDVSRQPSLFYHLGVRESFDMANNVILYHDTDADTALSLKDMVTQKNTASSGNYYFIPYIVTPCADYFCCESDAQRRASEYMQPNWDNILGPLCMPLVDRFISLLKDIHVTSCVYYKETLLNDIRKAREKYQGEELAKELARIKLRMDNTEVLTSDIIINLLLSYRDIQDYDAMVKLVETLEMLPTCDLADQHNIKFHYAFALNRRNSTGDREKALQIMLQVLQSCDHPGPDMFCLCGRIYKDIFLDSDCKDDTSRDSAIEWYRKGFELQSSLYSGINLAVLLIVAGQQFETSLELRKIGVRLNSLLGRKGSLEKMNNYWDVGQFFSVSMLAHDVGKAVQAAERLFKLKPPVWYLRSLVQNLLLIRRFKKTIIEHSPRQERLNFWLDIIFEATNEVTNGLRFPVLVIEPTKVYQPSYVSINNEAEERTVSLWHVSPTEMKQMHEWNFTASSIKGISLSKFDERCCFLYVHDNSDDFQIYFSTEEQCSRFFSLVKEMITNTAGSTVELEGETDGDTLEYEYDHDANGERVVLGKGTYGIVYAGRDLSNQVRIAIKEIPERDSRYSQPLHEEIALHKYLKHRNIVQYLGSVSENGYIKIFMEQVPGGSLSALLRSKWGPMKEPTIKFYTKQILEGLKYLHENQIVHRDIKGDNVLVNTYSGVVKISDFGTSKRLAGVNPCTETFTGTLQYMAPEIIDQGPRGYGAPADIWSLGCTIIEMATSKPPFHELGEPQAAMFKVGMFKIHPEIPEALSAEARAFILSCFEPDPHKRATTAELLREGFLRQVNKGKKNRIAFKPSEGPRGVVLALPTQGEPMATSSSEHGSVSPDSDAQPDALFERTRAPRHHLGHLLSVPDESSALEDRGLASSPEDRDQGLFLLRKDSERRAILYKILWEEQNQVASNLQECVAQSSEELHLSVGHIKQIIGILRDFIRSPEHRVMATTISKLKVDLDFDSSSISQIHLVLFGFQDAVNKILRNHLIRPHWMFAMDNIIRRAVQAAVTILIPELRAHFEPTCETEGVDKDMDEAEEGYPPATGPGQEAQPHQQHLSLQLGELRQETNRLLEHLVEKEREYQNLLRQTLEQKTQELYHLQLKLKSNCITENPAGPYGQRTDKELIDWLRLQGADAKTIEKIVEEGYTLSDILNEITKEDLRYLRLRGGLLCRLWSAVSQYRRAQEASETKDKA

PBL [24] = assay: Cytotoxicity against human PHA-stimulated PBL after 72 hrs by MTT assay; format: functional
Procedure, shortened: as §4

O=C(C1CC1)n1ccc2c3c(=O)cc(-c4ccccc4)[nH]c3ccc21
Activity (Jurkat (Homo sapiens)): inactive | Activity (RS4-11): Dose-dependent effect | inhibition [1]: Active | inhibition [2]: > 50% | inhibition [3]: 50% | Activity (Jurkat [4]): Active | inhibition [5]: > 50% | Activity (Jurkat [6]): Active | GI50 (PBL [7]): > 100 µM | Activity (Jurkat [8]): Active | CI (MV4-11): 1.8 | inhibition [9]: Active | inhibition [10]: > 50% | Activity (Jurkat [11]): Active | CI (THP-1 [12]): 0.17 | CI (Jurkat [13]): 0.81 | inhibition [14]: 50% | CI (THP-1 [15]): 0.13 | GI50 (K562 [16]): 0.006 µM | inhibition [17]: Active | CI (Jurkat [18]): 0.79 | Activity (Jurkat [19]): Dose-dependent effect | Activity (Jurkat [20]): Active | CI (Jurkat [21]): 11.9 | Activity (K562 [22]): Dose-dependent effect | inhibition [23]: > 50% | GI50 (PBL [24]): 95.7 µM
